Reference: ChEMBL document CHEMBL1122519, “Bispyridinamines: a new class of topical antimicrobial agents as inhibitors of dental plaque” (1984)

What was measured:
Staphylococcus aureus [1] = assay: Compound is evaluated for the antimicrobial minimum inhibitory concentration against Staphylococcus aureus (Smith); format: functional
Procedure, shortened: (§1)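 Serial twofold tube dilution in tryptose phosphate broth. Each compound was prepared as a 1000 μg/mL aqueous stock and diluted in double-strength broth, then 2×10^5 cells were added. Tubes were incubated aerobically at 37 °C for 24 h. The MIC was taken as the lowest concentration with no visible growth.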

Pseudomonas aeruginosa [2] = assay: Compound is evaluated for the antimicrobial minimum inhibitory concentration against Pseudomonas aeruginosa MGH-1; format: functional
Escherichia coli [3] = assay: Minimum inhibitory concentration against Escherichia coli (Vogel); format: functional; procedure, shortened: as §1
Streptococcus mutans [4] = assay: Compound is evaluated for minimum plaque inhibitory concentration using a standard test organism, Streptococcus mutans OMZ-61; format: functional
Procedure, shortened: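 S. mutans OMZ-61 in pH 7.0 beef extract–trypticase medium with 0.5% sucrose. Sterile ceramic hydroxylapatite plates got two 1-min soaks in 0.1–0.001% compound, each followed by 1-min air-drying, then a 5-min water rinse. Plates were put in inoculated medium at 37 °C anaerobically for 24 h. The cycle was repeated for a second 24 h. Plaque was stained with 1% FD&C Red No. 3. Value is the lowest concentration completely preventing plaque.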

Klebsiella pneumoniae = assay: Minimum inhibitory concentration against Klebsiella pneumonia 39645; format: functional; procedure, shortened: as §1
Proteus mirabilis [5] = assay: Compound is evaluated for the antimicrobial minimum inhibitory concentration against Proteus mirabilis MGH-1; format: functional; procedure, shortened: as §1
[6] = Compound is evaluated for stain index; format: functional
Procedure, shortened: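 Ratio of the minimum concentration staining a plaque-free ceramic hydroxylapatite plate to the minimum plaque-inhibiting concentration, both run under the same conditions. Plates got two 1-min soaks (0.1–0.001%), each followed by air-drying, then a water rinse. They were then held 24 h anaerobically at 37 °C in sucrose beef-extract medium, with or without S. mutans OMZ-61, repeated once. Staining was 1-min 1% FD&C Red No. 3, scored visually.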

Streptococcus mutans [7] = assay: Minimum plaque inhibitory concentration using a standard test organism, Streptococcus mutans OMZ-61; format: functional, organism-based
Procedure, shortened: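 Ceramic hydroxylapatite plates were soaked twice for 1 min each in compound at […] (aqueous), air-dried and rinsed, then hung in sucrose beef-extract medium (pH 7.0) inoculated with late-log S. mutans OMZ-61. Incubation was anaerobic at 37 °C for 24 h, and treatment plus reinoculation were repeated for a second 24 h. Plaque was stained with 1% FD&C Red No. 3 and scored visually. The value is the lowest concentration giving no plaque while medium growth matched control.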

Staphylococcus aureus [8] = assay: Minimum antimicrobial inhibitory concentration against Staphylococcus aureus; format: functional; procedure, shortened: as §1
Proteus mirabilis [9] = assay: Minimum antimicrobial inhibitory concentration against Proteus mirabilis MGH-1; format: functional; procedure, shortened: as §1
Actinomyces viscosus = assay: Compound is evaluated for minimal bactericidal concentration against plaque formation for Actinomyces viscosus; format: functional, organism-based
Procedure, shortened: (§2)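 Preformed in vitro plaques of S. mutans NCTC 10449 or A. viscosus M-100 were grown on ceramic hydroxylapatite under anaerobic conditions at 37 °C in sucrose-supplemented medium. Plaques were immersed for 30 min at 37 °C in compound at 0.3–20 mM, rinsed, and moved to broth containing bromocresol purple. Kill was judged by no acid production, no turbidity increase and no growth on plating at 48 h. Plaques were run in quadruplicate.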

Escherichia coli [10] = assay: Antimicrobial minimum inhibitory concentration against Escherichia coli 100/B22; format: functional; procedure, shortened: as §1
Streptococcus mutans [11] = assay: Compound is evaluated for minimal bactericidal concentration against plaque formation for Streptococcus mutans; format: functional, organism-based; procedure, shortened: as §2
Escherichia coli [12] = assay: Antimicrobial minimum inhibitory concentration against Escherichia coli AB1932-1; format: functional; procedure, shortened: as §1
Pseudomonas aeruginosa [13] = assay: Minimum antimicrobial inhibitory concentration against Pseudomonas aeruginosa MGH-2; format: functional; procedure, shortened: as §1
Streptococcus mutans [14] = assay: Compound is evaluated for the inhibition of plaque-forming enzyme of Streptococcus mutans OMZ-61; format: functional
Procedure, shortened: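 S. mutans OMZ-61 was grown anaerobically at 37 °C for 24 h in glucose medium. The cell-free filtrate, adjusted to pH 5.5, served as the dextran/levan sucrase source. Reactions contained 3 μmol 14C-sucrose in citrate phosphate buffer pH 5.5 with 4% EtOH and ran 2 h at 37 °C. MeOH-insoluble polysaccharide was counted by scintillation. Compounds were tested at 50, 160 and 500 μg base/mL, with lower levels if needed, and I50 was read graphically.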

Streptococcus mutans [15] = assay: Compound is evaluated for the growth inhibition of Streptococcus mutans OMZ-61; format: functional
Streptococcus mutans [16] = assay: Compound is evaluated for the effect of saliva upon the antiplaque activity at 0% of saliva and at 0.025 percentage of compound; - = No plaque accumulation; format: functional, organism-based
Procedure, shortened: (§3)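 Hydroxylapatite plate antiplaque assay against S. mutans run for 48 h, with two 1-min exposures to aqueous compound per 24 h. Growth medium contained 0, 5 or 50% pooled human saliva (paraffin-stimulated, centrifuged, filtered, membrane-sterilized). Plaque was stained with FD&C Red No. 3 and graded none, slight or moderate. Staining potential was scored on plates run without inoculum and graded none or slight.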

Streptococcus mutans [17] = assay: Compound is evaluated for the effect of saliva upon the staining potential at 0% of saliva and at 0.01 percentage of compound; + = Slight staining; format: functional, organism-based; procedure, shortened: as §3
Streptococcus mutans [18] = assay: Compound is evaluated for the effect of saliva upon the antiplaque activity at 0% of saliva and at 0.05 percentage of compound; + = Slight staining; format: functional, organism-based; procedure, shortened: as §3
Streptococcus mutans [19] = assay: Compound is evaluated for the effect of saliva upon the antiplaque activity at 50% of saliva and at 0.025 percentage of compound; - = No staining; format: functional, organism-based; procedure, shortened: as §3
Streptococcus mutans [20] = assay: Compound is evaluated for the effect of saliva upon the antiplaque activity at 50% of saliva and at 0.025 percentage of compound; - = No plaque accumulation; format: functional, organism-based; procedure, shortened: as §3
Streptococcus mutans [21] = assay: Compound is evaluated for the effect of saliva upon the antiplaque activity at 0% of saliva and at 0.025 percentage of compound; + = Slight staining; format: functional, organism-based; procedure, shortened: as §3
Streptococcus mutans [22] = assay: Compound is evaluated for the effect of saliva upon the antiplaque activity at 50% of saliva and at 0.05 percentage of compound; - = No staining; format: functional, organism-based; procedure, shortened: as §3
Streptococcus mutans [23] = assay: Compound is evaluated for the effect of saliva upon the antiplaque activity at 0% of saliva and at 0.01 percentage of compound; - = No plaque accumulation; format: functional, organism-based; procedure, shortened: as §3
Streptococcus mutans [24] = assay: Compound is evaluated for the effect of saliva upon the antiplaque activity at 50% of saliva and at 0.05 percentage of compound; - = No plaque accumulation; format: functional, organism-based; procedure, shortened: as §3
Streptococcus mutans [25] = assay: Compound is evaluated for the effect of saliva upon the antiplaque activity at 50% of saliva and at 0.01 percentage of compound; format: functional, organism-based; procedure, shortened: as §3
Streptococcus mutans [26] = assay: Compound is evaluated for the effect of saliva upon the antiplaque activity at 0% of saliva and at 0.05 percentage of compound; - = No plaque accumulation; format: functional, organism-based; procedure, shortened: as §3
Streptococcus mutans [27] = assay: Compound is evaluated for the effect of saliva upon the antiplaque activity at 50% of saliva and at 0.01 percentage of compound; - = No staining; format: functional, organism-based; procedure, shortened: as §3

| Compound | MIC (Escherichia coli [3]) | MIC (Klebsiella pneumoniae) | Stain index [6] | Concentration (Streptococcus mutans [7]) | MIC (Staphylococcus aureus [8]) | MIC (Proteus mirabilis [9]) | Concentration (Actinomyces viscosus) | MIC (Escherichia coli [10]) | Concentration (Streptococcus mutans [11]) | MIC (Escherichia coli [12]) | MIC (Pseudomonas aeruginosa [13]) | further results |
| --- | --- | --- | --- | --- | --- | --- | --- | --- | --- | --- | --- | --- |
| Br.Br.N=c1ccn(CCCCn2ccc(=N)cc2)cc1 | 500 µg/mL | > 500 µg/mL |  |  |  |  |  |  |  |  |  | MIC (Staphylococcus aureus [1]): 125 µg/mL; MIC (Pseudomonas aeruginosa [2]): > 500 µg/mL; Min plague Inhibitory (Streptococcus mutans [4]): >1%; MIC (Proteus mirabilis [5]): > 500 µg/mL |
| CCCCCCCCCN=c1ccn(CCCCCCn2ccc(=NCCCCCCCCC)cc2)cc1.Cl.Cl | 2 µg/mL | 3.9 µg/mL | 1 | 0.01% | 1 µg/mL | 7.8 µg/mL | 7.3 mM | 2 µg/mL | 7.3 mM | 2 µg/mL | 15.6 µg/mL |  |
| CCCCC(CC)CNC(=N)NC(=N)NCCCCCCNC(=N)NC(=N)NCC(CC)CCCC.Cl.Cl (stereo not drawn) [ALEXIDINE DIHYDROCHLORIDE] | 2 µg/mL | 3.9 µg/mL |  | 0.005% | 0.5 µg/mL | 31.3 µg/mL |  | 1 µg/mL |  | 1 µg/mL | 15.6 µg/mL | I50 (Streptococcus mutans [14]): 156 (ug of base) ml-1; MIC (Streptococcus mutans [15]): 0.5 (ug of base) ml-1; Plaque accum (Streptococcus mutans [16]): No plaque accumulation; Staining potential (Streptococcus mutans [17]): No staining; Staining potential (Streptococcus mutans [18]): No staining; Staining potential (Streptococcus mutans [19]): No staining; Plaque accum (Streptococcus mutans [20]): No plaque accumulation; Staining potential (Streptococcus mutans [21]): No staining; Staining potential (Streptococcus mutans [22]): No staining; Plaque accum (Streptococcus mutans [23]): No plaque accumulation; Plaque accum (Streptococcus mutans [24]): No plaque accumulation; Plaque accum (Streptococcus mutans [25]): No plaque accumulation; Plaque accum (Streptococcus mutans [26]): No plaque accumulation; Staining potential (Streptococcus mutans [27]): No staining |
| Br.Br.CCCCCCCCCN=c1ccn(CCCCCCCCCCn2ccc(=NCCCCCCCCC)cc2)cc1 | 2 µg/mL | 3.9 µg/mL | 1 | 0.004% | 2 µg/mL | 3.9 µg/mL | 2.7 mM | 3.9 µg/mL | 1.35 mM | 3.9 µg/mL | 3.9 µg/mL |  |
| CCCCCCCN=c1ccn(CCCCCCCCCCCCn2ccc(=NCCCCCCC)cc2)cc1.Cl.Cl | 0.5 µg/mL | 2 µg/mL | 10 | 0.003% | 0.2 µg/mL | 2 µg/mL | 2.81 mM | 0.5 µg/mL | 2.81 mM | 1 µg/mL | 3.9 µg/mL |  |
| Br.Br.N=c1ccn(CCCCCCn2ccc(=N)cc2)cc1 | 500 µg/mL | > 500 µg/mL |  |  |  |  |  |  |  |  |  | MIC (Staphylococcus aureus [1]): 250 µg/mL; MIC (Pseudomonas aeruginosa [2]): > 500 µg/mL; Min plague Inhibitory (Streptococcus mutans [4]): >1%; MIC (Proteus mirabilis [5]): > 500 µg/mL |
| Br.Br.CCCCCCCCN=c1ccn(CCCCCCCCCCCCn2ccc(=NCCCCCCCC)cc2)cc1 | 2 µg/mL | 1 µg/mL | 10 | 0.005% | 0.5 µg/mL | 2 µg/mL | 1.35 mM | 2 µg/mL | 2.7 mM | 2 µg/mL | 2 µg/mL |  |
| CCCCCCCN=c1ccn(CCCCCCCCCCn2ccc(=NCCCCCCC)cc2)cc1.Cl.Cl | 0.5 µg/mL | 1 µg/mL | 10 | 0.004% | 0.2 µg/mL | 7.8 µg/mL | 1.46 mM | 0.5 µg/mL | 0.73 mM | 1 µg/mL | 7.8 µg/mL |  |
| Br.Br.CCCCCCCCCN=c1ccn(CCCCCCCCCn2ccc(=NCCCCCCCCC)cc2)cc1 | 2 µg/mL | 3.9 µg/mL | 1 | 0.004% | 2 µg/mL | 3.9 µg/mL | 1.37 mM | 2 µg/mL | 1.37 mM | 3.9 µg/mL | 3.9 µg/mL |  |
| Br.Br.CCCCCCCCN=c1ccn(CCCCCCCCCCCCCCn2ccc(=NCCCCCCCC)cc2)cc1 | 7.8 µg/mL | 7.8 µg/mL | 2 | 0.005% | 1 µg/mL | 3.9 µg/mL | 2.6 mM | 3.9 µg/mL | 1.3 mM | 3.9 µg/mL | 3.9 µg/mL |  |
| CCCCCCN=c1ccn(CCCCCCCCCCCCCCn2ccc(=NCCCCCC)cc2)cc1.Cl.Cl | 1 µg/mL | 1 µg/mL | 1 | 0.004% | 0.5 µg/mL | 3.9 µg/mL | 2.8 mM | 0.5 µg/mL | 1.4 mM | 0.5 µg/mL | 3.9 µg/mL |  |
| Br.Br.CCCCCCCCCN=c1ccn(CCCCCCCCCCCCn2ccc(=NCCCCCCCCC)cc2)cc1 | 3.9 µg/mL | 3.9 µg/mL | 1 | 0.01% | 2 µg/mL | 3.9 µg/mL | 2.6 mM | 3.9 µg/mL | 1.3 mM | 7.8 µg/mL | 3.9 µg/mL |  |
